Results from ChEMBL document CHEMBL4196022, “Alkynyl-containing phenylthiazoles: Systemically active antibacterial agents effective against methicillin-resistant Staphylococcus aureus (MRSA)” (Eur J Med Chem, 2018).
Converted amounts (≈) assume the structure as drawn. The source made the active and inactive calls. The calls are words filed in the database; no cut-off is given here.

Columns and labels:
Staphylococcus aureus [1] = test: Bactericidal activity against methicillin-resistant Staphylococcus aureus USA300 up to 18 hrs by broth microdilution assay; type: functional; conditions: USA300, 18 h, read-out: MBC99.9
Staphylococcus aureus [2] = test: Antibacterial activity against methicillin-resistant Staphylococcus aureus USA300 after 20 hrs by broth microdilution assay; type: functional; conditions: USA300, 20 h
Procedure, shortened: (§1)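 Broth microdilution per CLSI in cation-adjusted Mueller Hinton broth. Compounds serially diluted, in triplicate. Incubation at 37 °C for at least 20 hours. MIC taken as the lowest concentration with no visible bacterial growth.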

[3] = human, microsomes, 1 h, 0.1 µM
Staphylococcus aureus [4] = test: Bactericidal activity against methicillin-resistant Staphylococcus aureus USA300 assessed as reduction in bacterial load at 4 times MIC after 24 hrs by time kill assay relative to control; type: functional
Staphylococcus aureus [5] = test: Antibacterial activity against methicillin-resistant Staphylococcus aureus NRS123 (USA400) after 20 hrs by broth microdilution assay; type: functional; procedure, shortened: as §1
Staphylococcus aureus [6] = test: Potency index, ratio of vancomycin MIC to compound MIC for antibacterial activity against vancomycin-resistant Staphylococcus aureus VRS12; type: functional
Staphylococcus aureus [7] = test: Bactericidal activity against methicillin-resistant Staphylococcus aureus USA300 assessed as reduction in bacterial load at 4 times MIC after 4 hrs by time kill assay relative to control; type: functional
Staphylococcus aureus [8] = test: Potency index, ratio of vancomycin MIC to compound MIC for antibacterial activity against vancomycin-resistant Staphylococcus aureus VRS11a; type: functional
Staphylococcus aureus [9] = test: Ratio of MBC to MIC for methicillin-resistant Staphylococcus aureus NRS123 (USA400); type: functional
Procedure, shortened: (§2)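 MBC/MIC ratio. […] MBC by plating no-growth wells onto tryptic soy agar at 37 °C for at least 18 h; taken as the concentration giving 99.9% growth inhibition.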

J774 [10] = test: Cytotoxicity against mouse J774 cells assessed as reduction in cell viability up to 16 ug/ml after 24 hrs by MTS assay; type: cell-based; conditions: j774, 24 h
Procedure, shortened: (§3)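 J774 murine macrophages were grown in DMEM with 10% FBS at 37 °C, 5% CO2. Compounds were tested at 8, 16 and 32 μg/mL in triplicate for 24 h, with a DMSO-matched control. MTS was added for 4 h and absorbance read at 490 nm. Viability is given as % of DMSO control (mean ± SD); Student t-test with Holm-Sidak test.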

Staphylococcus aureus [11] = test: Bactericidal activity against methicillin resistant vancomycin-resistant Staphylococcus aureus VRS12 up to 18 hrs by broth microdilution assay; type: functional; conditions: VRS12, 18 h, read-out: MBC99.9
Procedure, shortened: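 MBC set up from the MIC plates. Aliquots from wells with no growth spotted onto tryptic soy agar and incubated at 37 °C for at least 18 hours. MBC taken as the lowest concentration giving 99.9% inhibition of bacterial growth.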

Staphylococcus aureus [12] = test: Antibacterial activity against methicillin-resistant Staphylococcus aureus NRS107 after 20 hrs by broth microdilution assay; type: functional; conditions: NRS107, 20 h; procedure, shortened: as §1
Staphylococcus aureus [13] = test: Antibacterial activity against vancomycin-resistant Staphylococcus aureus VRS11a after 20 hrs by broth microdilution assay; type: functional; procedure, shortened: as §1
Staphylococcus aureus [14] = test: Ratio of MBC to MIC for methicillin-resistant Staphylococcus aureus NRS107; type: functional; procedure, shortened: as §2
Staphylococcus aureus [15] = test: Antibacterial activity against methicillin-resistant Staphylococcus aureus NRS123 (USA400) infected in mouse J774 cells at 16 ug/ml after 24 hrs; type: functional, organism-based
Procedure, shortened: (§4)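 J774 macrophages grown in DMEM with 10% FBS at 37 °C, 5% CO2. Infected with USA400 at MOI ~100:1 for 1 h, then washed with gentamicin 50 μg/mL. Treated in triplicate wells for 24 h, washed with gentamicin again and lysed with 0.1% Triton X-100. Lysate plated on tryptic soy agar for 18–22 h; CFU/mL counted.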

Staphylococcus aureus [16] = test: Ratio of MBC to MIC for vancomycin-resistant Staphylococcus aureus VRS11a; type: functional; procedure, shortened: as §2
Staphylococcus aureus [17] = test: Bactericidal activity against methicillin-resistant Staphylococcus aureus USA300 assessed as reduction in bacterial load at 4 times MIC after 12 hrs by time kill assay relative to control; type: functional
Staphylococcus aureus [18] = test: Bactericidal activity against methicillin resistant vancomycin-resistant Staphylococcus aureus VRS10 up to 18 hrs by broth microdilution assay; type: functional; conditions: VRS10, 18 h, read-out: MBC99.9
Staphylococcus aureus [19] = test: Bactericidal activity against methicillin-resistant Staphylococcus aureus NRS107 up to 18 hrs by broth microdilution assay; type: functional; conditions: NRS107, 18 h, read-out: MBC99.9
Staphylococcus aureus [20] = test: Potency index, ratio of vancomycin MIC to compound MIC for antibacterial activity against vancomycin-resistant Staphylococcus aureus VRS10; type: functional
Staphylococcus aureus [21] = test: Bactericidal activity against methicillin resistant vancomycin-resistant Staphylococcus aureus VRS11a up to 18 hrs by broth microdilution assay; type: functional; conditions: read-out: MBC99.9
Staphylococcus aureus [22] = test: Bactericidal activity against methicillin resistant Staphylococcus aureus NRS123 (USA400) up to 18 hrs by broth microdilution assay; type: functional; conditions: read-out: MBC99.9
Staphylococcus aureus [23] = test: Ratio of MBC to MIC for methicillin-resistant Staphylococcus aureus USA300; type: functional; procedure, shortened: as §2
Staphylococcus aureus [24] = test: Ratio of MBC to MIC for vancomycin-resistant Staphylococcus aureus VRS10; type: functional; procedure, shortened: as §2
Staphylococcus aureus [25] = test: Antibacterial activity against vancomycin-resistant Staphylococcus aureus VRS10 after 20 hrs by broth microdilution assay; type: functional; conditions: VRS10, 20 h; procedure, shortened: as §1
HRT-18 cell line = test: Cytotoxicity against human HRT18 cells assessed as reduction in cell viability up to 32 ug/ml after 2 hrs by MTS assay; type: cell-based; conditions: hrt-18, 2 h
Staphylococcus aureus [26] = test: Ratio of MBC to MIC for vancomycin-resistant Staphylococcus aureus VRS12; type: functional; procedure, shortened: as §2
Staphylococcus aureus [27] = test: Antibacterial activity against vancomycin-resistant Staphylococcus aureus VRS12 after 20 hrs by broth microdilution assay; type: functional; conditions: VRS12, 20 h; procedure, shortened: as §1
Staphylococcus aureus [28] = test: Bactericidal activity against methicillin-resistant Staphylococcus aureus NRS119 up to 18 hrs by broth microdilution assay; type: functional; conditions: NRS119, 18 h, read-out: MBC99.9
Staphylococcus aureus [29] = test: Ratio of MBC to MIC for methicillin-resistant Staphylococcus aureus NRS119; type: functional; procedure, shortened: as §2
Staphylococcus aureus [30] = test: Antibacterial activity against methicillin-resistant Staphylococcus aureus NRS119 after 20 hrs by broth microdilution assay; type: functional; conditions: NRS119, 20 h; procedure, shortened: as §1
[31] = Selectivity index, ratio of toxic concentration for human HRT18 cells to MIC for methicillin-resistant Staphylococcus aureus; type: toxicity; conditions: read-out: Selectivity Index
J774 [32] = test: Cytotoxicity against mouse J774 cells assessed as reduction in cell viability up to 8 ug/ml after 24 hrs by MTS assay; type: cell-based; conditions: j774, 24 h; procedure, shortened: as §3
Staphylococcus aureus [33] = test: Inhibition of UPPS/UPPP in vancomycin-resistant Staphylococcus aureus VRS10 assessed as potentiation of vancomycin-induced antibacterial activity by measuring fold reduction in vancomycin MIC at 0.5 times MIC preincubated for 30 mins followed by vancomycin addition measured after 20 to 22 hrs by broth microdilution assay relative to control
Procedure, shortened: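 VRS10 suspension pre-exposed to compound at ½ × MIC for 30 min at room temperature. […] Incubation at 37 °C for 20–22 h before the MIC was read; untreated bacteria served as control.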

Staphylococcus aureus [34] = test: Bactericidal activity against methicillin-resistant Staphylococcus aureus NRS123 (USA400) assessed as reduction in bacterial load at 4 times MIC after 8 hrs by time kill assay relative to control; type: functional
Staphylococcus aureus [35] = test: Antibacterial activity against methicillin-resistant Staphylococcus aureus NRS123 (USA400) infected in mouse J774 cells at 8 ug/ml after 24 hrs; type: functional, organism-based; procedure, shortened: as §4

Row | Structure (SMILES) | MBC (Staphylococcus aureus [1]) [µg/mL] | MIC (Staphylococcus aureus [2]) [µg/mL] | MIC (Staphylococcus aureus [5]) [µg/mL] | Ratio (Staphylococcus aureus [6]) | Ratio (Staphylococcus aureus [8]) | Ratio (Staphylococcus aureus [9]) | MBC (Staphylococcus aureus [11]) [µg/mL] | MIC (Staphylococcus aureus [12]) [µg/mL] | MIC (Staphylococcus aureus [13]) [µg/mL] | Ratio (Staphylococcus aureus [14]) | MBC (Staphylococcus aureus [18]) [µg/mL] | MBC (Staphylococcus aureus [19]) [µg/mL] | Ratio (Staphylococcus aureus [20]) | MBC (Staphylococcus aureus [21]) [µg/mL] | MBC (Staphylococcus aureus [22]) [µg/mL] | Ratio (Staphylococcus aureus [23]) | Ratio (Staphylococcus aureus [24]) | MIC (Staphylococcus aureus [25]) [µg/mL] | Activity (HRT-18 cell line) | Ratio (Staphylococcus aureus [26]) | also measured
1 | C/C(=N\NC1=NCCN1)c1sc(-c2ccc(C#CC3CC3)cc2)nc1C | 16 (≈ 44 µM) | 8 (≈ 22 µM) |  |  |  |  |  |  |  |  |  |  |  |  |  |  |  |  |  |  | CLH [3]: < 115.5 µL/min/mg
2 | C/C(=N\NC(=N)N)c1sc(-c2ccc(C#CC3CCCCC3)cc2)nc1C | 4 (≈ 10.5 µM) | 2 (≈ 5.27 µM) | 2 (≈ 5.27 µM) | 8 | >100 | <=3 | 2 (≈ 5.27 µM) | 16 (≈ 42.2 µM) | 1 (≈ 2.63 µM) | <=3 | 2 (≈ 5.27 µM) | 16 (≈ 42.2 µM) | >100 | 2 (≈ 5.27 µM) | 2 (≈ 5.27 µM) | <=3 | <=3 | 2 (≈ 5.27 µM) | Non-Toxic | <=3 | Activity (Staphylococcus aureus [4]): 4.3 deltalog10CFU/ml; Activity (Staphylococcus aureus [7]): 1.9 deltalog10CFU/ml; Activity (J774 [10]): Non-Toxic; Activity (Staphylococcus aureus [15]): inactive; Ratio (Staphylococcus aureus [16]): <=3; Activity (Staphylococcus aureus [17]): 2.8 deltalog10CFU/ml; MIC (Staphylococcus aureus [27]): 2 µg/mL (≈ 5.27 µM); MBC (Staphylococcus aureus [28]): 4 µg/mL (≈ 10.5 µM); Ratio (Staphylococcus aureus [29]): <=3; MIC (Staphylococcus aureus [30]): 4 µg/mL (≈ 10.5 µM); selectivity ratio [31]: 7 to 31
3 | C/C(=N\NC(=N)N)c1sc(-c2ccc(C#CC3CCCC3)cc2)nc1C | 4 (≈ 10.9 µM) | 2 (≈ 5.47 µM) | 2 (≈ 5.47 µM) | 8 | >100 | <=3 | 2 (≈ 5.47 µM) | 2 (≈ 5.47 µM) | 1 (≈ 2.74 µM) | <=3 | 2 (≈ 5.47 µM) | 2 (≈ 5.47 µM) | >100 | 4 (≈ 10.9 µM) | 2 (≈ 5.47 µM) | <=3 | <=3 | 2 (≈ 5.47 µM) | Non-Toxic | <=3 | Ratio (Staphylococcus aureus [16]; read-out: Ratio): 4; Activity (J774 [32]): Non-Toxic; fold change (FC) (Staphylococcus aureus [33]): 512; Activity (Staphylococcus aureus [34]): 3 deltalog10CFU/ml; Activity (Staphylococcus aureus [35]): inactive; MIC (Staphylococcus aureus [27]): 2 µg/mL (≈ 5.47 µM); MBC (Staphylococcus aureus [28]): 2 µg/mL (≈ 5.47 µM); Ratio (Staphylococcus aureus [29]): <=3; MIC (Staphylococcus aureus [30]): 1 µg/mL (≈ 2.74 µM); selectivity ratio [31]: 7 to 31
